From ChEMBL document CHEMBL1145175, “Investigations on the effects of basic side chains on the hormonal profile of (4R,5S)/(4S,5R)-4,5-bis(4-hydroxyphenyl)-2-imidazolines” (J Med Chem, 2005) come the findings set out here.

A word on the inhibition: it is the relative decrease from the control value, in per cent. Broadly, the EC50 is the concentration at which the effect is half-maximal. Broadly, the IC50 is the concentration that inhibits the measured activity by half. The low end stands for inhibition by little substance, the high end for a need for much substance.

The target in assay [1] is T1, Estrogen receptor beta (Homo sapiens, UniProt Q92731). Briefly: Percent inhibition of 0.30 nM estradiol activity on estrogen receptor beta in MCF-7-2a cells at 10 uM. Type of assay: cell-based. The following applies: in the assay text read “U-2 OS cells” for “MCF-7-2a cells”. The gist of the method: (§1)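 Antagonist mode used U-2 OS cells transiently co-transfected with pSG5-ERβ FL and (ERE)2luc+ in charcoal-stripped medium. Compounds at 10^-5 to 10^-13 M were co-incubated with E2 at 3.0 × 10^-10 M for 21 h. Luciferase luminescence was normalised to crystal-violet cell mass, in triplicate, and reported as % inhibition of the E2 signal.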

Assay [2] deals with T2, Estrogen receptor (Homo sapiens, UniProt P03372).
T2 sequence (P03372 whole entry): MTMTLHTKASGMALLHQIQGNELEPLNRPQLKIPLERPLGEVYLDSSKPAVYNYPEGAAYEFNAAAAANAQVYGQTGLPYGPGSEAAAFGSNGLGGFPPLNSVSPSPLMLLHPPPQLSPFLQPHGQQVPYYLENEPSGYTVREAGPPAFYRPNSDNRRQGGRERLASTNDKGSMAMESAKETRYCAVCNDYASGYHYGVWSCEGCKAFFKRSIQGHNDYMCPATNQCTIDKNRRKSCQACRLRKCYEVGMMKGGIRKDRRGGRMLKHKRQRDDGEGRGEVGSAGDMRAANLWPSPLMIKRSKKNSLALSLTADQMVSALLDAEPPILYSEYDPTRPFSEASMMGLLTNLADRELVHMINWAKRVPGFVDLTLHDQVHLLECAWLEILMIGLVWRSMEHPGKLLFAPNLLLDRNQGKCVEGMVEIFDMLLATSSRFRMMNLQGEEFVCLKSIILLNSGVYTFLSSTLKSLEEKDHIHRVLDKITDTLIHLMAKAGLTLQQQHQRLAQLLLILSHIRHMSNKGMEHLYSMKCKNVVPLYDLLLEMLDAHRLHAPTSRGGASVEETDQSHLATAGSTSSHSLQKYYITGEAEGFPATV
In words: Effective concentration against estrogen receptor alpha of MCF-7-2a cells.

For assay [3], the target named is T1, Estrogen receptor beta. In words: Percent activation of estrogen receptor beta in luciferase assay at 10 uM. The gist of the method: (§2)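 U-2 OS cells grown in charcoal-treated FCS medium were transiently co-transfected with pSG5-ERβ FL (0.05 µg) and (ERE)2luc+ reporter (5 µg) using Fugene6, then pooled and reseeded. Compounds were added at 10^-5 to 10^-10 M in 0.1% DMSO for 21 h. Luciferase RLU was normalised to crystal-violet cell mass, in triplicate, and expressed as % of the E2 plateau.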

In assay [4] the target is T1, Estrogen receptor beta. In words: Effective concentration against estrogen receptor beta of […]. The gist of the method:
as §2

In assay [5] the target is T1, Estrogen receptor beta. In words: Percent inhibition of 0.30 nM estradiol activity on estrogen receptor beta in U-2 OS cells at 10 uM.
Assay [6] deals with T1, Estrogen receptor beta. Briefly: Inhibition of estrogen receptor beta at 10 uM.
Assay [7] deals with T2, Estrogen receptor. In words: Inhibition of estrogen receptor alpha in MCF-7-2a cells at 10 uM. The format is cell-based.
Assay [8] has as its target T1, Estrogen receptor beta. In words: Inhibition of estrogen receptor beta in […] at 10 uM. The format is cell-based. The gist of the method:
as §1

T1 sequence (Q92731 whole entry): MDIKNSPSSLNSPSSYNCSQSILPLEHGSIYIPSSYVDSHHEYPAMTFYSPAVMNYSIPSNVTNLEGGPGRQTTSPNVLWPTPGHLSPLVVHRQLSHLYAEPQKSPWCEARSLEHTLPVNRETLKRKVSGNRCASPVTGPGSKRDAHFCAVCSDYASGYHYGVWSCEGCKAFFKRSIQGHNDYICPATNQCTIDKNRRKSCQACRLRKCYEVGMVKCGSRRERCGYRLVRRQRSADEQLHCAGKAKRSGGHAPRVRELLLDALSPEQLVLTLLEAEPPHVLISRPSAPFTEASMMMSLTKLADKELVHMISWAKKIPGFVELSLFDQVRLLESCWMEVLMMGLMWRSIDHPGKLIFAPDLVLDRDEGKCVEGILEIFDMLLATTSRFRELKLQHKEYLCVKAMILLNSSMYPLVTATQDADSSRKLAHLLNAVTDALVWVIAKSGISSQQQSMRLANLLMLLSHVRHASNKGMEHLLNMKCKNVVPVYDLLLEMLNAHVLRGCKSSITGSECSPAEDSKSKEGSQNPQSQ

In turn, `CN(C)CCOc1ccc([C@H]2N=CN[C@H]2c2ccc(O)cc2)cc1` gave an inhibition on Estrogen receptor beta [1] of 0%. The same molecule yielded an EC50 at Estrogen receptor [2] of 3.47 µM. At Estrogen receptor beta [3], the Activation was found to be 36%.

For `Oc1cc(Cl)c([C@@H]2N=CN[C@@H]2c2ccc(OCCN3CCCCC3)cc2Cl)c(Cl)c1`, the inhibition on Estrogen receptor beta [1] turned out to be 0%. For the same molecule, the EC50 came to 0.085 µM on Estrogen receptor [2] and 0.4 µM on Estrogen receptor beta [4]. Moreover, the Activation on Estrogen receptor beta [3] was found to be 103%.

`CCC1=N[C@H](c2ccc(OCCN3CCCCC3)cc2)[C@H](c2ccc(O)cc2)N1` gave an inhibition at Estrogen receptor beta [5] of 57%. The same molecule came in with an Activation at Estrogen receptor beta [3] of 95%. Besides, the figures for the half-inhibitory concentration (IC50) at Estrogen receptor beta [6] and on Estrogen receptor [7] were 9 µM and 0.038 µM, respectively. In addition, the midpoint of the response at Estrogen receptor beta [4], the EC50, lay at 0.5 µM.

For `Oc1ccc([C@@H]2N=CN[C@@H]2c2ccc(OCCN3CCCCC3)cc2Cl)c(Cl)c1`, the inhibition against Estrogen receptor beta [1] is 0%. The concentration giving a half-maximal response (EC50) at Estrogen receptor [2] was 1.7 µM; on Estrogen receptor beta [4] it was 0.6 µM. For the same molecule, the Activation at Estrogen receptor beta [3] amounted to 60%.

Regarding `CCC1=N[C@H](c2ccc(OCCN3CCCCC3)cc2Cl)[C@H](c2ccc(O)cc2Cl)N1`, the inhibition against Estrogen receptor beta [5] worked out at 75%. Also, on Estrogen receptor beta [3], the Activation was determined as 92%. This molecule also yielded an EC50 at Estrogen receptor beta [4] of 2.8 µM. Moreover, it took 6 µM to reach half-maximal inhibition on Estrogen receptor beta [8] (IC50).

In the case of `CN(C)CCOc1ccc([C@H]2NC=N[C@H]2c2ccc(O)cc2Cl)c(Cl)c1`, the EC50 on Estrogen receptor [2] stood at 1.5 µM; at Estrogen receptor beta [4] it was 3.55 µM.

In turn, `Oc1ccc([C@@H]2N=CN[C@@H]2c2ccc(OCCN3CCCC3)cc2Cl)c(Cl)c1` showed an inhibition on Estrogen receptor beta [1] of 30%. In addition, the EC50 on Estrogen receptor [2] was determined as 1.82 µM; on Estrogen receptor beta [4], 0.47 µM. In addition, the Activation at Estrogen receptor beta [3] was 105%.

Regarding `CN(C)CCOc1ccc([C@H]2N=CN[C@H]2c2ccc(O)cc2Cl)c(Cl)c1`, at Estrogen receptor beta [1], the inhibition was determined as 4%. This molecule also had an Activation at Estrogen receptor beta [3] of 75%.

On to `Oc1ccc([C@@H]2N=CN[C@@H]2c2ccc(OCCN3CCCCC3)cc2)cc1`, for which the inhibition against Estrogen receptor beta [1] amounted to 12%. Further, the Activation on Estrogen receptor beta [3] worked out at 26%.
